Eight compounds from ChEMBL document CHEMBL1156178, “Discovery of novel 6,6-heterocycles as transient receptor potential vanilloid (TRPV1) antagonists” (J Med Chem, 2010) can be followed below.

pIC50: −log10 of the molar value. Converted amounts (≈) assume the structure as drawn.

For series [1], the target named is Transient receptor potential cation channel subfamily V member 1 (Homo sapiens, UniProt Q8NER1). As to the kind of experiment: Antagonist activity at human recombinant TRPV1 expressed in HEK293 cells assessed as inhibition of capsaicin-induced calcium mobilization by FLIPR assay.
The nature of series [2]: Solubility in 0.1 N HCL after 4 hrs by HPLC/MS analysis. In kind it is physicochemical.
Series [3] relates to Rattus norvegicus. As to the kind of experiment: Clearance in rat at […] iv dose. The following applies: in vivo. Details: dose 1.5 mg/kg, route intravenous. In kind it is ADME, organism-based.
Series [4] in a line: Metabolic stability in rat liver microsomes assessed as compound remaining at 1 uM after 10 mins by LCMS analysis. Format: ADME, Microsome. The following applies: read-out: Activity. In outline: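 Compound (1 μM) incubated at 37 °C with 0.5 mg/mL male pooled rat liver microsomes; NADPH added to start the reaction. Aliquots were taken at 0 and 10 min and quenched into ice-cold acetonitrile with internal standard, then centrifuged. Parent was monitored as the M+1 ion by ESI-LCMS in selected-ion mode. Percent remaining was taken as the 10 min/0 min signal ratio, corrected by internal-standard recovery.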

Series [5] concerns the target Transient receptor potential cation channel subfamily V member 1 (Rattus norvegicus, UniProt O35433). The series can be described thus: Inhibition of rat TRPV1.

Transient receptor potential cation channel subfamily V member 1 (Homo sapiens, UniProt Q8NER1), sequence (Q8NER1 whole entry): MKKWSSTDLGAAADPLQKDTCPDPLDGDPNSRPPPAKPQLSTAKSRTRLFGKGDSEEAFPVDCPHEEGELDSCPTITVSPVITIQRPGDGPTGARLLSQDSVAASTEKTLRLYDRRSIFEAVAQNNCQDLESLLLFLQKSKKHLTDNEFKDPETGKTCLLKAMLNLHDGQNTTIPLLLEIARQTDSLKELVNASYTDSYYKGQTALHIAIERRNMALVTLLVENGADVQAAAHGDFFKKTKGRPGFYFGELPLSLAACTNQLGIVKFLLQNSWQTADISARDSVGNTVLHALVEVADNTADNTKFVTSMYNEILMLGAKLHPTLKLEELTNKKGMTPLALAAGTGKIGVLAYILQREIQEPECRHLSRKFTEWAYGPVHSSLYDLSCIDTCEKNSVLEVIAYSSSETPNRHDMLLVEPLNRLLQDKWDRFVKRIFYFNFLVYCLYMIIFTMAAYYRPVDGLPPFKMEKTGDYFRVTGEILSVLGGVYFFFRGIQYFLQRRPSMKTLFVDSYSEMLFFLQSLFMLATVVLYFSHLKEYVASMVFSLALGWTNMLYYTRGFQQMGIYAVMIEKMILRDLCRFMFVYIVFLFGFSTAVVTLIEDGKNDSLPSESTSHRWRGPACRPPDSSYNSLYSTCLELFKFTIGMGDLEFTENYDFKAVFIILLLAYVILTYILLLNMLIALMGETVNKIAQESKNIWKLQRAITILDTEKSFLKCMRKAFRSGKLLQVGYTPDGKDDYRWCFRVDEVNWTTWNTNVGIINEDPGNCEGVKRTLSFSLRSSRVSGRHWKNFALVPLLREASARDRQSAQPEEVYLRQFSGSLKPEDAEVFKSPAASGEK
Transient receptor potential cation channel subfamily V member 1 (Rattus norvegicus, UniProt O35433), sequence (O35433 whole entry): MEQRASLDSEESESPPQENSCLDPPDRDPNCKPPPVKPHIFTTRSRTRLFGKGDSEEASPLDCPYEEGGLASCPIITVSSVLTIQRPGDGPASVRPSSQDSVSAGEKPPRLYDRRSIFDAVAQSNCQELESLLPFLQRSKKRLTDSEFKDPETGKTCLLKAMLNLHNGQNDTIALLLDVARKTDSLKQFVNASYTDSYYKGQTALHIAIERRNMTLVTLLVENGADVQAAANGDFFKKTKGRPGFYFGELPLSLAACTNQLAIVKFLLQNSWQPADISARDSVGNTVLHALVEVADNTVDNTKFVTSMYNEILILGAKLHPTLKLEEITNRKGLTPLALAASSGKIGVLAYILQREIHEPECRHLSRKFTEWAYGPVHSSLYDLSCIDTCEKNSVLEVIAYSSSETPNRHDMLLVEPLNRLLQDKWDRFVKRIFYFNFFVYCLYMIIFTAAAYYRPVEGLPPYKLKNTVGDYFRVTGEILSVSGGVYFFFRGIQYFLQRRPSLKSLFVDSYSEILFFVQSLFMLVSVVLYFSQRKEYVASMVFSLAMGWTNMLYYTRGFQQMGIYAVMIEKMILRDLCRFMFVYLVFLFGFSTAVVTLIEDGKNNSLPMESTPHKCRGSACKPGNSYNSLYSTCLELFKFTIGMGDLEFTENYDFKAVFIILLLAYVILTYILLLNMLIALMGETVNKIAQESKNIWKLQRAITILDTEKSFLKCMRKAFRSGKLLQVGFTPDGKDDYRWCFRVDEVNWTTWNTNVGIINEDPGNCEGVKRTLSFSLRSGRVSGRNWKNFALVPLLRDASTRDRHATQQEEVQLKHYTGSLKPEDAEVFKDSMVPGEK

Consider `FC(F)(F)c1ccc(Nc2ncnc3nc(-c4ncccc4C(F)(F)F)cnc23)cc1`, for which the pIC50 in series [1] is 9.68. In series [2], this compound returned a solubility at 4 h of 1 µg/mL (≈ 2.29 µM). Taken in the same sequence, the figures for `FC(F)(F)c1ccc(Nc2ccnc3nc(-c4ncccc4C(F)(F)F)cnc23)nc1` were 9.64 and 8 µg/mL (≈ 18.3 µM). With `FC(F)(F)c1ccc(Nc2ncnc3cc(-c4ncccc4C(F)(F)F)ccc23)nc1`, the CL in series [3] is recorded as 4.2 (ml/min)/kg. For the same compound, the concentration in solution in series [2] (solubility at 4 h) came to 33 µg/mL (≈ 75.8 µM). In series [4], the remaining at 10 min, 1 µM worked out at 91%. Turning to `FC(F)(F)c1ccc(Nc2nccc3nc(-c4ncccc4C(F)(F)F)cnc23)nc1`, the negative-log IC50 (pIC50) in series [1] is 7.10. In addition, in series [2], the solubility at 4 h was determined as 12 µg/mL (≈ 27.5 µM).

Turning to `O=C(Nc1ccccc1Br)N[C@@H]1CCN(c2ccc(C(F)(F)F)cn2)C1` [SB-705498], the negative logarithm of the IC50 (pIC50) in series [5] was 7.49. As to `FC(F)(F)c1ccc(Nc2cncc3nc(-c4ncccc4C(F)(F)F)ccc23)nc1`, in series [1], the negative-log IC50 (pIC50) is 6.34. In series [2], this compound displayed a solubility at 4 h of 20 µg/mL (≈ 45.9 µM).

On to `FC(F)(F)c1ccc(Nc2ncnc3cc(-c4ncccc4C(F)(F)F)cnc23)cc1`, for which the negative logarithm of the IC50 (pIC50) in series [1] was 9.20. The solubility at 4 h in series [2] was 6 µg/mL (≈ 13.8 µM). In the case of `FC(F)(F)c1ccc(Nc2cnnc3cc(-c4ncccc4C(F)(F)F)ccc23)nc1`, the pIC50 in series [1] is 7.54.

By pIC50 is commonly meant −log10 of the IC50, conventionally taken in molar units. What is called solubility is how much of the substance goes into solution per volume.
